# Screens deposited in PubChem BioAssay by several laboratories.
# The full list was thinned out, with hits kept by preference.
# AP complement – alternative pathway complement inhibition, orthogonal assay | AID 1235 | 0.08% of 62,000 active | Human serum alternative complement pathway, LPS-coated ELISA, C3 deposition; tested in compound mixtures | inhibition, % at 5 µM;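 active = inhibition above 30% in each of the two pooled mixtures holding the compound, so the lower value exceeds 30%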;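 note: 0% = serum in Mg-EGTA without compound and 100% = EDTA serum blank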
#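 Test system: human serum complement alternative pathway, C3 deposition onto LPS / Medium: Mg2+-EGTA GVB++ buffer containing human serum at 1:15 dilution / Probe or stimulus: Plate-bound LPS / Times: 1 h at 37 °C / Signal: ELISA with HRP anti-human C3 antibody, TMB substrate, absorbance 450 nm / Measure: percent inhibition / Repeats: two pool placements per compound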
# D1 allo mod – allosteric modulators of human D1 dopamine receptor | P21728 | HEK293 D1, CRE-luciferase, dopamine EC30 potentiation; actives deviate in either direction | B-score at 10 µM | 5.9% of 58,000 active | AID 641;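 active = luminescence count or its row- and column-corrected plate score outside the 99.7% band of the plate's sample wells, on either side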
# Target sequence (P21728 whole entry, looked up): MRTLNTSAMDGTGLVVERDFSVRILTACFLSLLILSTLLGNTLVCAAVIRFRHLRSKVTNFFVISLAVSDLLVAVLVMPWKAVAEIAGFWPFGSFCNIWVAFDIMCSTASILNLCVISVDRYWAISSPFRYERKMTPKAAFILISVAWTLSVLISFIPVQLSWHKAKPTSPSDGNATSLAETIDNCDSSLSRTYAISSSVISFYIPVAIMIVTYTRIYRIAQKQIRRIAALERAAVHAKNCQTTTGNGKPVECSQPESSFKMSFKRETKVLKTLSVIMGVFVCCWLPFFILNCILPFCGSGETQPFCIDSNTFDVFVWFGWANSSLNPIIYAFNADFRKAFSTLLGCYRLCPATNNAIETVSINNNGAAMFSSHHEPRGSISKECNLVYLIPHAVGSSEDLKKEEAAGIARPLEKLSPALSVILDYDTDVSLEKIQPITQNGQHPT
# WNV NS2B-NS3 inh – WNV NS2B-NS3 proteinase inhibition. WNV NS2B-NS3 protease, fluorogenic substrate Ex360/Em465; active compounds read low. P06935. 0.18% of 65,000 active. AID 577. z-score (no concentration beside the values); in the data active = z-score below about -3
# DAT uptake mod – human DAT dopamine uptake with cocaine, either direction. Q01959. LLC-PK1 hDAT cells, [14C]-dopamine uptake with cocaine IC80; actives deviate in either direction. B-score at 10 µM. 1.3% of 110,000 active. AID 449768;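 active = Z score or B-score, a plate-position-corrected score, falls beyond the plate's 99.7% confidence bounds, in either direction; inactive = both scores lie inside the 99.7% bounds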;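 note: scored against the spread of the other compound wells on the same plate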
# D1 PAM confirm – D1 receptor (human) allosteric modulation, confirmed; shares compounds with D1 allo mod; HEK293 D1 CRE-luciferase, dopamine EC30 potentiation; active compounds read high; 88% of 2,200 active; luminescence at 10 µM; AID 642;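 active = luminescence in either of two replicates above the same-plate mean plus 3 SD of the low-dose dopamine control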
# D1 ag no DA – secondary test of D1 modulators: activity without dopamine. shares compounds with D1 allo mod. HEK293 D1 CRE-luciferase, luminescence, no dopamine; active compounds read high. luminescence at 10 µM. 0.8% of 1,900 active. AID 646; in the data active = luminescence above about 3900
# Isoprot counter – isoproterenol response counter-screen activity for D1 modulators; shares compounds with D1 allo mod; HEK293 D1 CRE-luciferase, isoproterenol EC30 counter-screen; active compounds read high; luminescence at 10 µM; 63% of 2,200 active; AID 647;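 active = luminescence in either replicate above plate mean of wells with a partly effective reference agonist dose plus 3 SD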;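 note: isoproterenol raises cAMP through native beta-adrenoceptor Gs so signal bypasses D1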
# An asterisk follows results filed as active; nt = no result given.
SMILES,AP complement,D1 allo mod,WNV NS2B-NS3 inh,DAT uptake mod,D1 PAM confirm,D1 ag no DA,Isoprot counter
CCO[C@@H]1OC(C(=O)N2CCOCC2)=C[C@H](c2ccc(C(F)(F)F)cc2)[C@H]1CCCO,nt,nt,nt,0.44,nt,nt,nt
CC1(C)Cc2c(C#N)c(N)sc(=S)c2CO1,13,9.1*,0.14,-1.7,17212*,1388,3788*
COc1cccc(C(=O)Nc2ccc(-c3nnc(-c4ccco4)o3)cc2)c1,4,nt,-0.0014,0.65,nt,nt,nt
COCCn1c(SCc2nc(N)nc(Nc3ccccc3C)n2)nc2ccccc2c1=O,nt,nt,nt,0.79,nt,nt,nt
CC1(O)C(=O)C=C2C=C(c3ccc(C#N)cc3)OC=C2C1=O (stereo unspecified),nt,nt,nt,-0.32,nt,nt,nt
CCOC(=O)c1cnn(-c2ccccc2)c1N,nt,nt,nt,0.61,nt,nt,nt
CCOC(=O)c1oc2ccccc2c1NC(=O)C1CCCCC1,5,9.5*,0.98,0.024,15764*,nt,3664*
CCCCCn1c(Sc2nc3ccccc3s2)nc2c1c(=O)[nH]c(=O)n2C,4,17*,-0.4,1.4,22672*,1660,8564*
C[C@@H]1CC=C[C@H]2[C@H]1C(=O)N(Cc1ccccc1)[C@H]2c1ccc(/C=C/c2ccccc2)cc1F,nt,nt,nt,-1.3,nt,nt,nt
O=C(O)C1CC=CCC1C(=O)NCc1ccc2c(c1)OCO2 (stereo unspecified),nt,nt,nt,0.46,nt,nt,nt
O=C(CSc1nnc(-c2cccs2)o1)c1cccs1,-8,-0.29,-0.31,0.32,nt,nt,nt
N#CC1=C(N)N(c2ccccc2)C(c2ccco2)C1(C#N)C#N (stereo unspecified),0,7.7*,-0.08,-0.11,5392,1576,2456
CN(C)c1nc2ccc(OCCN3CCCCC3)cc2s1,5,-3.4*,0.0015,0.66,nt,nt,nt
OCC(CO)(CO)n1cnnn1,-22,3.5*,0.6,-0.24,5960,1496,2520
CCN=C1SC(CC(=O)NC(N)=O)C(=O)N1CC (stereo unspecified),14,4.3*,-0.5,-1.4,20476*,1496,3780*
N#Cc1c(N)n(C2CCCCC2)c2nc3ccccc3nc12,-6,3.3*,-0.42,0.16,10836*,1704,3052*
Brc1cc2c(cc1Cn1c(-c3cncs3)nc3ccccc31)OCO2,13,20*,0.21,-0.011,14624*,1768,4300*
N#CCCCn1c(-c2ccccc2)noc1=O,10,6.4*,0.16,-0.98,4628,1604,2940
CCCn1c(SCC(=O)c2cc(OC)ccc2OC)nnc1C(C)C,16,nt,-1.2,0.63,nt,nt,nt
COc1cccc(N(C(=O)CNC(=O)c2ccco2)C(C(=O)NC2CCCCC2)c2ccncc2)c1 (stereo unspecified),6,nt,-0.63,0.39,nt,nt,nt
CCOC(=O)C1=C(C)N=C2SC(CC)C(=O)N2C1c1ccc(OC(C)=O)c(OCC)c1 (stereo unspecified),13,1.7,0.31,nt,nt,nt,nt
COc1ccccc1NC(=O)C1CC(=O)N(c2ccc(F)cc2)C1 (stereo unspecified),-7,0.023,0.8,-0.37,nt,nt,nt
COc1ccccc1N1CCN(C(=O)c2cc(-c3ccc(C)cc3)on2)CC1,-2,0.036,0.8,1.8,nt,nt,nt
CCCCCSc1nc2c(c(=O)[nH]c(=O)n2C)n1C,12,2.5,0.99,-0.33,nt,nt,nt
Cc1nn2c(N3CCCC3)cc(C(C)C)nc2c1-c1ccccc1,9,5.3*,-1.2,-0.24,5624*,1528,2896
SMILES,AP complement,D1 allo mod,WNV NS2B-NS3 inh,DAT uptake mod,D1 PAM confirm,D1 ag no DA,Isoprot counter
COc1cc2c(cc1OC)C(C(=O)Nc1ccc3c(c1)OCCO3)C1c3ccccc3CCN1C2=O (stereo unspecified),0,4.1*,0.55,1.2,6868*,1804,2996
Cc1cc(-c2nnc3sc(C4CCCCC4)nn23)n[nH]1,14,7.8*,0.9,-1.2,14928*,nt,3496*
C=CCn1c(-c2cccn(Cc3ccc(Cl)cc3Cl)c2=O)n[nH]c1=S,nt,nt,nt,0.44,nt,nt,nt
CC1CN(C(=O)CSc2nnc3c(Cl)cc(Cl)cn23)CC(C)O1 (stereo unspecified),nt,nt,nt,-0.033,nt,nt,nt
Cc1cccc(-n2c(=O)[nH]c3c(C(N)=O)nc(CC(C)C)nc32)c1,1,11*,0.51,0.13,15452*,1444,3380*
C=C(C)c1cccc(C(C)(C)NC(=O)Nn2cnnc2)c1,10,6*,1.1,0.18,6208,1644,2416
Cc1ccccc1Cn1c(-c2cncs2)nc2ccccc21,7,14*,0.73,-0.086,20248*,nt,3224*
Cc1ccc(-c2cc(C(F)F)nc(NCc3cccnc3)n2)cc1,10,13*,0.06,-0.12,16464*,nt,4600*
O=[N+]([O-])c1ccc(N2CCN(c3ccc(Cl)nn3)CC2)cc1NC1CC1,nt,nt,nt,0.2,nt,nt,nt
CCn1c(SCc2cccnc2)nc2c1c(=O)n(C)c(=O)n2C,5,5*,-0.49,1.1,5832*,1320,2496
CCCCCn1c(=NC(C)=O)c(C#N)cc2c(=O)n3ccccc3nc21,14,1.3,1.2,nt,nt,nt,nt
Oc1[nH]c2ccccc2c1C1=NCCCC1,8,0.0021,-1.7,0.052,nt,nt,nt
c1ccc2[nH]c(CN3CCN(c4ncnc5c4oc4ccccc45)CC3)nc2c1,18,9.6*,1.2,0.64,14816*,nt,4708*
CN(CC(=O)O)Cc1nc2ccccc2[nH]1,nt,nt,nt,0.48,nt,nt,nt
CCOc1ccc(CCNC(=O)CCN2C(=O)COc3ccccc32)cc1OCC,9,2.7*,-1.6,0.092,9680*,1836,3320*
C#Cc1ccc([C@@H]2C=C(C(=O)NCc3nc4ccccc4[nH]3)O[C@H](OCC)[C@H]2CCCO)cc1,nt,nt,nt,0.69,nt,nt,nt
CCOC(=O)c1sc(-c2ccccc2)cc1N,3,6.1*,-1.2,0.45,12680*,1780,3160
CCOc1cccc(Nc2cc3n(c(=O)n2)CCc2cc(OC)c(OC)cc2-3)c1,nt,nt,nt,0.98,nt,nt,nt
CC1(C)Cc2c(C#N)c(NCCCO)nc(-c3ccccc3)c2CO1,-3,5.8*,-0.59,0.98,11280*,1708,3636*
C#CCOCCOCCOCCNc1nc(N2CCN(C(=O)[C@H](CCC(=O)O)n3cc(C(N)CC(C)C)nn3)CC2)nc(N2CCN(C(=O)[C@H](CCC(=O)O)n3cc(C(N)CC(C)C)nn3)CC2)n1 (stereo partly specified),nt,nt,nt,-0.64,nt,nt,nt
